Assay outcomes from PubChem.
UCH37 DUB inh – inhibitors of human deubiquitinating enzyme UCH37 | Q9Y5K5 | purified proteasome/UCH37, Ub-AMC cleavage fluorescence | inhibition, % (test concentration not listed) | 330,000 tested, 0.33% active | AID 588478;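 active means mean inhibition over replicate wells above about 20%, limit read from the data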;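 further: 0% = compound-free wells with enzyme and 100% = wells lacking proteasome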
Target sequence (Q9Y5K5 whole entry, looked up): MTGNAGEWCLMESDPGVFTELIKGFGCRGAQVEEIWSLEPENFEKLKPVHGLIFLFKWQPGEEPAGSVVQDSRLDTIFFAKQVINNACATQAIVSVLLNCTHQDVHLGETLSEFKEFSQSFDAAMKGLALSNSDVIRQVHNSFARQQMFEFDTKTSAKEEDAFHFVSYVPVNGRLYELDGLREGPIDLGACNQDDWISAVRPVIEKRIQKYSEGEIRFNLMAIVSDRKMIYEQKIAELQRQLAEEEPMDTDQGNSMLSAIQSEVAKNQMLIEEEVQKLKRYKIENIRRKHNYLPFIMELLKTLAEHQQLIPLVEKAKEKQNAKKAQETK
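Assay system: Proteasome-bound UCH37. Buffer or medium: pH 7.4 Tris-HCl (50 mM) with ovalbumin, ATP-MgCl2, DTT. Incubation: 30 min preincubation with enzyme, 25 min cleavage at room temperature. Measured by: fluorescence, ex 355 nm, em 460 nm. Read-out basis: percent inhibition. Control set: wells without proteasome as full block, compound-free enzyme plus substrate as uninhibited.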
GSTO1 counter – GSTO1 inhibition, counter-screen for RBBP9 inhibitors. 300,000 tested, 1.1% active. recombinant GSTO1, activity-based probe fluorescence polarization. P78417. inhibition, % at 5.96 µM. AID 1974;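 active means inhibition above the campaign mean inhibition plus 3 SD, cut at about 35% in these data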;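 further: 0% = GSTO1-1 with DMSO and 100% = wells lacking GSTO1-1 enzyme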
Target sequence (P78417 whole entry, looked up): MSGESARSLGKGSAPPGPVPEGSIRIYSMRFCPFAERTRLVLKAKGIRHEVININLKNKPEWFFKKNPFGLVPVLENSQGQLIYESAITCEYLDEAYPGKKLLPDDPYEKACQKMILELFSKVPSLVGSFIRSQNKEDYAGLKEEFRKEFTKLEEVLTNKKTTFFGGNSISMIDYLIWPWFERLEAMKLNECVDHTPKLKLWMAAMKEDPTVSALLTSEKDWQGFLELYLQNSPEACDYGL
TDP2 inh – blocks human TDP2 phosphodiesterase activity | O95551 | recombinant TDP2, T5PNP hydrolysis, p-nitrophenol absorbance 415 nm | inhibition, % at 12.8 µM | 370,000 tested, 0.34% active | AID 720702;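 active means inhibition above the mean of all tested compounds plus 3 SD, set per campaign, cut at about 25% in these data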;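 further: 0% = DMSO with enzyme and 100% = buffer with substrate but no TDP2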
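Test system: human TDP2 enzyme; Input: 120 nM TDP2 per well; Buffer or medium: Mg2+-containing Tris-HCl buffer, pH 7.5; Reagent: 5 mM T5PNP; Dosing: 12.8 µM single point, 1% DMSO; Incubation: reaction 2 h, 37 °C; Detection: p-Nitrophenol epi absorbance; Read-out: % inhibition relative to enzyme-containing and enzyme-free wells; Replicates: single well per compound.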
PAD4 inh – PAD4 (human) enzyme inhibition; AID 485272; inhibition, % at 6.36 µM; recombinant PAD4, RCA probe fluorescence polarization; 330,000 tested, 0.41% active;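 active means percent inhibition above a cutoff equal to the mean of all tested compounds plus 3 SD, cut at about 15% in these data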;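 further: 0% = PAD4 with RCA probe and DMSO and 100% = probe without PAD4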
CTSL1 counter – cathepsin L1 inhibition, PFM18AAP counter-screen | recombinant F. hepatica cathepsin L1, Z-Leu-Arg-MCA fluorescence | inhibition, % at 5.96 µM | 300,000 tested, 0.49% active | AID 1906;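 active means inhibition above the mean of all tested compounds plus 3 SD, set per screening campaign, cut at about 17% in these data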;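 further: 0% = plate median of test compound wells and 100% = 1 µM Z-Phe-Ala-diazomethylketone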
HKDC1 inhibitor – HKDC1 (human) hexokinase inhibition. inhibition, % at 20 µM. 340,000 tested, 0.16% active. recombinant HKDC1, G6PDH/diaphorase resazurin coupled fluorescence;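 active means inhibition above about 35% when tested at 20 µM, limit read from the data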;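 further: plate controls were DMSO wells with enzyme for no effect and DMSO wells lacking enzyme for full effect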
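Test system: recombinant HKDC1 (HK5) hexokinase enzyme, produced in-house; Amount: enzyme 5 µg/mL final; Buffer or medium: Tris pH 8.0 buffer with MgCl2, Tween-20, BSA, BME; Reagent: glucose and ATP substrates; Doses: 20 µM test compound, 1% DMSO; Incubation: 90 min reaction incubation at room temperature, dark; Detection: resorufin fluorescence at 613 nm.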
PAD4 FP conf – PAD4 (human) inhibition, confirmed; inhibition, % at 6.36 µM; 1,200 tested, 28% active; AID 488796; recombinant PAD4, RCA probe fluorescence polarization; shares compounds with PAD4 inh;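 active means mean inhibition across replicates above the hit cutoff set by the earlier primary screen, cut at about 15% in these data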;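 further: inhibitors block active-site labeling by the probe so polarization falls; 0% = PAD4 with probe and DMSO and 100% = probe without PAD4 enzyme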
Starred values were filed as active, the others as inactive; nt = no result shown. Compounds with a hit are over-represented: about 1.6% of the library has one in this group of screens.

SMILES | UCH37 DUB inh | GSTO1 counter | TDP2 inh | PAD4 inh | CTSL1 counter | HKDC1 inhibitor | PAD4 FP conf
Cc1cccc(-n2c(N)c(C(=O)NCCN3CCOCC3)c3nc4ccccc4nc32)c1 | -494 | 37* | -2 | 17* | 3 | 3 | -11
Cc1ccc(OCCCNC2CCCC2)cc1 | 0 | 4 | 7 | 17* | 0 | 3 | 5
CCn1ncc(C=NNC(=O)c2cc(Cl)ccc2OC)c1C | 6 | nt | nt | nt | nt | nt | nt
COC(=O)c1cccc(NC(=O)CSc2nc(O)c(-c3ccccc3)c(=O)[nH]2)c1 | 15 | 8 | 1 | 18* | -3 | -3 | 20*
COC(=O)C(C(=O)NCC1CCCO1)C1CCCCCC1 (centres undefined) | 3 | -2 | 2 | -7 | -8 | -3 | nt
Cc1ccc(C=NNc2ccc(Cl)nn2)cc1 | 3 | nt | nt | nt | nt | nt | nt
Cc1ccc(NCC(=O)N=Nc2c(O)[nH]c3ccc([N+](=O)[O-])cc23)cc1 | 5 | 33 | 6 | -4 | 1 | 5 | nt
Cc1cc(-c2ccccc2C(=O)O)on1 | 3 | -5 | 2 | 5 | -2 | -9 | nt
Cc1ccc(S(=O)(=O)NN=C(c2ccccc2)C2CC2)cc1 | 6 | nt | nt | nt | nt | nt | nt
Cc1ccc(C2=NN=C(NC(=O)CSc3nc(C)cc(C)n3)SC2)cc1 | 4 | 2 | -1 | 71* | 4 | nt | 68*
O=C(CCc1ccc(S(=O)(=O)N2CCOCC2)cc1)NN=Cc1ccc(F)cc1F | 0 | nt | nt | nt | nt | nt | nt
CCn1cc(C=NNC(=O)C2(C)CC2(Cl)Cl)c(C)n1 (centres undefined) | 2 | nt | nt | nt | nt | nt | nt
CN(C)CCNC(=O)C(=NO)c1ccccn1 | 0 | nt | nt | nt | nt | nt | nt
COc1ccc(C(C)=NNC(=O)Cn2nc([N+](=O)[O-])cc2C)cc1 | 1 | nt | nt | nt | nt | nt | nt
CN(C)C(CNC(=O)c1cc2ccccc2o1)c1ccco1 (centres undefined) | -4 | nt | 7 | 88* | nt | -4 | 3
CCOc1cccc(-c2c(C(=O)NN=Cc3ccc(Br)cc3)nnn2-c2nonc2N)c1 | 7 | nt | nt | nt | nt | nt | nt
FC(F)(F)c1cccc(-c2ccc(C=NNc3nncc(-c4ccccc4)n3)o2)c1 | 8 | nt | nt | nt | nt | nt | nt
CCOC(=O)/C(C#N)=C(C)/C=C1\Sc2ccccc2N1CC | 2 | 6 | 8 | 5 | 6 | -8 | nt
CCCc1c(O)nc(SCCN(CCC)CCC)[nH]c1=O | 3 | 2 | -2 | 48* | -1 | -5 | 4
CC(C)OC(=O)CSc1nnc(-c2cnccn2)n1Cc1ccco1 | 1 | 0 | 2 | 3 | -2 | -9 | nt
O=C(O)CN1C(=O)/C(=C\c2ccccc2OCc2ccc(Cl)cc2)SC1=S | nt | 4 | -7 | 22* | -3 | 10 | 2
CC1CCCC(C)N1C(=O)c1cccc2c1-c1ccccc1C2=NO (centres undefined) | 2 | nt | nt | nt | nt | nt | nt
COc1ccc(NC(=O)C(c2cc3c(cc2[N+](=O)[O-])OCO3)N(C)C)cc1 (centres undefined) | 2 | 7 | 4 | 31* | 1 | -2 | 5
O=C(Nc1ccccn1)C(=O)N1CCCCC1 | -2 | -1 | -6 | 36* | -2 | -5 | -2
Nc1ccc(-c2c3ccc(=O)cc-3oc3cc(O)ccc23)c(C(=O)O)c1 | nt | nt | nt | 21* | nt | -6 | 15
SMILES | UCH37 DUB inh | GSTO1 counter | TDP2 inh | PAD4 inh | CTSL1 counter | HKDC1 inhibitor | PAD4 FP conf
Cc1ccc2nc(CSc3nnc(Nc4ccccc4C)s3)cc(=O)n2c1 | -3 | -3 | -6 | -2 | 4 | -6 | nt
COc1cccc(C(=O)Nc2nc(-c3ccc(S(=O)(=O)N4CCOCC4)cc3)cs2)c1 | -4 | -10 | 0 | -1 | -2 | -1 | nt
Cc1sc(NC(=O)c2ccccc2)c(C(c2ccc(Cl)cc2)N2CCN(CCO)CC2)c1C (centres undefined) | -12 | 4 | -7 | 17* | -7 | -1 | -1
CC(C)CN1C=C2C(=O)C(C)(OC(=O)C3CCCC3)C(=O)C=C2C=C1c1ccsc1 (centres undefined) | 1 | 25 | -6 | -12 | -1 | 21 | nt
Cc1ccccc1C=NNC(=O)c1cccnc1 | 3 | nt | nt | nt | nt | nt | nt
CCOC(=O)c1cccc(NC(=O)/C=C/c2cccc([N+](=O)[O-])c2)c1 | 2 | 3 | 5 | -5 | -2 | -11 | nt
Cn1c(SCC(=O)Nc2ccc(Br)cn2)nnc1C1CC1 | 4 | 4 | -8 | 156* | 2 | -7 | 23*
Cc1ccc(C=NNC(=O)c2nn(C)cc2Cl)cc1 | 0 | nt | nt | nt | nt | nt | nt
CC(=O)NC(c1cccs1)c1cc([N+](=O)[O-])c2cccnc2c1O (centres undefined) | 20* | 28 | -12 | 25* | 5 | 10 | 4
CCc1ccc(-n2c(C)cc(C=NNC(=O)OC)c2C)cc1 | 4 | nt | nt | nt | nt | nt | nt
Cc1cc(C(=O)NN=C2CCCc3ccccc32)c(C)o1 | 4 | nt | nt | nt | nt | nt | nt
Oc1ccc(C=NN=C(c2ccccc2)c2ccccc2)c(O)c1O | 11 | nt | nt | nt | nt | nt | nt
CNC(=O)c1c(C)[nH]c(=S)c(C#N)c1-c1ccco1 | 8 | 8 | -10 | 26* | 4 | -4 | 3
O=C(CCC(=O)NN=Cc1ccccc1O)NCc1ccccc1 | -37 | nt | nt | nt | nt | nt | nt
Cc1ccc2c(c1)sc(C)[n+]2CCCS(=O)(=O)[O-] | 0 | -10 | -14 | 18* | -8 | -7 | 11
CCOc1ccc2c(c1)-c1c(ssc1=S)C(C)(C)N2C(=O)c1ccco1 | 8 | 0 | -15 | 17* | 2 | -4 | 16*
CCN(CC)S(=O)(=O)c1ccc(N=NC2=C(O)CCCC2=O)cc1 | 3 | 8 | 7 | 168* | 0 | -10 | 4
CC1Cc2ccccc2N1C(=O)CSc1nn2c(=O)c(C(C)(C)C)nnc2s1 (centres undefined) | 1 | 5 | 1 | 15* | 5 | -8 | 8
Fc1ccccc1C1CC(c2ccco2)=Nc2ccccc2S1 (centres undefined) | 1 | -1 | -19 | 19* | 0 | -1 | 4
CC(OC(=O)c1nc(Cl)ccc1Cl)C(=O)NC1CCCCC1C (centres undefined) | nt | nt | 1 | 25* | nt | -2 | 4
CCOC(=O)C1=C(C)N=c2s/c(=C\c3ccc(OCC(=O)O)c(OC)c3)c(=O)n2C1c1ccc(OC)cc1 (centres undefined) | nt | -10 | 18 | 15* | 10 | 2 | 3
